Experimental data pooled from the literature.
Protocols differ between the studies behind these lines.
Target: Tyrosine-protein kinase FRK (FRK, Homo sapiens, UniProt P42685)

`Cn1cncc1[C@](O)(COc1ccc(C#N)cc1-c1ccc(OC(F)(F)F)cc1)c1ccc(C#N)cc1` has a remaining binding of 100% (cell-free assay; competition with immobilised ligand; 1 µM).
The inhibition of `Cn1cc(-c2cc(F)cc(N3CCn4c(cc5c4CCCC5)C3=O)c2CO)cc(Nc2ccc(N3CCN(C4COC4)CC3)cn2)c1=O` is reported as 15% (enzyme activity; inhibitor; 0.1 µM).
`Nc1ncc(-c2nc(N3CCOCC3)nc(N3CCOCC3)n2)c(C(F)F)n1` has a remaining binding of 100% (binding; competition with immobilised ligand; 10 µM).
The remaining binding of `Cc1nn(C)cc1-c1nc2c(N3CCN(Cc4ccc(Cl)cc4)CC3)c(Cl)cnc2[nH]1` is reported as 100% (binding; competition with immobilised ligand; 1 µM).
With `N#CC1(c2ccccn2)CCN(Cc2cc(C(=O)O)c(=O)n3ccccc23)CC1` the remaining binding was 100% (cell-free assay; competition with immobilised ligand; 1 µM).
With `O=c1[nH]c2ccccc2n1C1CCN(Cc2ccc(-c3[nH]c4cc5ncnc5cc4nc3-c3ccccc3)cc2)CC1` the remaining signal was 102% (cell-free assay; 0.5 µM).
`Cn1cc(-c2cccc(N3CCc4c(sc5c4CC(C)(C)C5)C3=O)c2CO)cc(Nc2ccncn2)c1=O` has an inhibition of 9% (enzyme activity; inhibitor; 1 µM).
`CC(C)(C)c1cc(C=C(C#N)C#N)cc(Br)c1O` gave a remaining activity of 99.3% (enzyme activity; inhibitor; 0.5 µM).
With `COc1ncccc1-c1cnn2ccc(N3CCN(C(=O)OC(C)C)CC3)nc12` the remaining binding was 63% (binding; competition with immobilised ligand; 1 µM).
`COc1cc(Nc2ncc(F)c(Nc3ccc4c(n3)NC(=O)C(C)(C)O4)n2)cc(OC)c1OC` has an inhibition of 96% (binding; competition with immobilised ligand; 10 µM).
